Here are results for ten compounds from PubChem BioAssay.

A word on the inhibition: it is the relative decrease from the control value, in per cent.

Calls of active or inactive are those of the source.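 How the source made its calls, unless noted: active means fluorescence slope higher than the sample average by over 3 SD (cut at about -0.22 in these data, passing the limit was not always enough); inactive means the rest.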

A short description of test [1]: inhibitors of TNFa-induced NFkB p65 translocation, primary screen, imaging, HUVEC, MLSMR starter and 10KST1 sets (AID 438;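 active means inhibition above 20% together with a positive visual image hit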;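 further: compound added about 3h40 before a 20 min TNFalpha stimulation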;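 on inhibition: signal is the nuclear over cytoplasmic p65 intensity ratio per well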). As to conditions: HUVEC TNFa-induced p65 nuclear translocation; cell count: measured here: nuclei count (cytotoxicity indicator), at 2.08 µM; inhibition: at 2 µM, stronger effect = higher value, 0% TNFa-plus-vehicle, 100% no-TNFa wells.
Test [2] can be described thus: reduction of polyQ htt aggregates in cells – imaging, exon1htt(103Q)mCFP cells, high-content imaging, primary screen (AID 483;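 active means visual image review flags a hit and inhibition of aggregation exceeds 20%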;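 further: compound exposure lasted 3 days before fixation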;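 on nuclei count: percent of the per-plate median nuclei count of sample wells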). The following applies: exon1htt(103Q)mCFP cell line, aggregate imaging, at 2 µM; inhibition of aggregation: stronger effect = higher value; nuclei count: measured here: cell count, toxicity.
Test [3] is described as follows: endothelial E-selectin expression blockers – imaging, HUVEC, immunofluorescence, MLSMR starter and 10KST1 sets, primary screen (AID 487;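 active means visually confirmed hit in the image check and inhibition above 20%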;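 on inhibition: signal is fraction of cell area covered by stained E-selectin grains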;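 on nuclei count: 100% = median nuclei count of all wells on the same plate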). The following applies: HUVEC TNFalpha-induced E-selectin immunofluorescence imaging, at 2 µM; inhibition: stronger effect = higher value; nuclei count: measured here: cell number, toxicity.
The target of test [4] is Voltage-gated potassium channel subunit beta-2 (Rattus norvegicus) (UniProt P62483). The test can be described thus: inhibitors of rat Kvbeta2 reductase activity – biochemical, NADPH fluorescence, primary screen (AID 622).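 Further: slope of raw intensity against log time taken from 70 to 1610 s.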 The following applies: recombinant KvBeta, 4-cyanobenzaldehyde reduction, at 10 µM, stronger effect = higher value.
Voltage-gated potassium channel subunit beta-2 (Rattus norvegicus), sequence (P62483 whole entry, looked up): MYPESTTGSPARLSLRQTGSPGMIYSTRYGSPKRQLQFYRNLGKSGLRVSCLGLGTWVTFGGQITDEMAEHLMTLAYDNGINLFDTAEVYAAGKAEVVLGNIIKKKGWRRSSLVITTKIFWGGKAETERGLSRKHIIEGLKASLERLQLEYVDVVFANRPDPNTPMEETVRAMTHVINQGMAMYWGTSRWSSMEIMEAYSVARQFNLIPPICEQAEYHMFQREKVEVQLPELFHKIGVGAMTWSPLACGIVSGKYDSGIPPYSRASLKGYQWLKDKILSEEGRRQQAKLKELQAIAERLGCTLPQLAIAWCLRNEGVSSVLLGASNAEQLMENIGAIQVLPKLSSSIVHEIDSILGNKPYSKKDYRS
For test [5] the target is unchanged. Nature of the test: enhancers of rat Kvbeta2 NADPH turnover – biochemical, NADPH fluorescence, primary screen (AID 623;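 active means NADPH fluorescence slope more negative than the mean of all samples by about 3 SD, 99.7% confidence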;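 further: fluorescence intensity change per second fitted from 20 to 320 s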). As to conditions: Recombinant KvBeta, NADPH fluorescence decrease slope, 10 min; at 10 µM; stronger effect = lower value.
The target of test [6] is Muscarinic acetylcholine receptor M4 (Homo sapiens) (UniProt P08173). Nature of the test: M4-linked GIRK flux change, two-sided – cell-based, HEK293 M4/GIRK, thallium flux, BTC-AM, M4 allosteric agonist project, primary screen (AID 625;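 active means fluorescence slope after compound addition differing from the mean of all tested samples at 99.7% confidence, mostly higher but some lower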;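 further: thallium influx through GIRK channels coupled to M4 in HEK293 cells with BTC-AM dye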). The following applies: at 10 µM, actives lie on both sides. In outline:
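Material – HEK293 cells with M4 receptor and GIRK channels · Buffer or medium – pH 7.3 thallium assay buffer · Doses – one dose, 10 µM final · Timing – cells overnight at 37 °C, BTC-AM loading 1 h, reads 2 min total · Measured by – kinetic fluorescence with BTC-AM dye · Controls – carbachol and DMSO controls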

Test [7] can be described thus: blockers of RIG-like receptor reporter activation – cell-based, Sendai virus stimulus, luciferase, 10K MLSCN set, TLR/RLR signaling modifier project, primary screen (AID 602276;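 active means inhibition at or above 50% at 10 µM; inactive means inhibition below 50%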;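 further: firefly luciferase from ISG56 promoter only with Renilla not read in this screen; 0% = Sendai virus plus DMSO and 100% = medium plus DMSO without virus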). As to conditions: HEK293 RL24 IRF3 luciferase reporter, at 10 µM, stronger effect = higher value.
The nature of test [8]: TLR3 IRF3 reporter activation blockers – cell-based, poly I:C stimulus, luciferase, 10K MLSCN set, primary screen (AID 602277;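 active means inhibition of the reporter signal at or above 50%; inactive means inhibition below 50%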). The following applies: HEK293-TLR3 RL24 IRF3 luciferase reporter, at 10 µM, stronger effect = higher value. For orientation: In a reporter assay the amount or activity of a reporter protein is the signal.

Muscarinic acetylcholine receptor M4 (Homo sapiens), sequence (P08173 whole entry, looked up): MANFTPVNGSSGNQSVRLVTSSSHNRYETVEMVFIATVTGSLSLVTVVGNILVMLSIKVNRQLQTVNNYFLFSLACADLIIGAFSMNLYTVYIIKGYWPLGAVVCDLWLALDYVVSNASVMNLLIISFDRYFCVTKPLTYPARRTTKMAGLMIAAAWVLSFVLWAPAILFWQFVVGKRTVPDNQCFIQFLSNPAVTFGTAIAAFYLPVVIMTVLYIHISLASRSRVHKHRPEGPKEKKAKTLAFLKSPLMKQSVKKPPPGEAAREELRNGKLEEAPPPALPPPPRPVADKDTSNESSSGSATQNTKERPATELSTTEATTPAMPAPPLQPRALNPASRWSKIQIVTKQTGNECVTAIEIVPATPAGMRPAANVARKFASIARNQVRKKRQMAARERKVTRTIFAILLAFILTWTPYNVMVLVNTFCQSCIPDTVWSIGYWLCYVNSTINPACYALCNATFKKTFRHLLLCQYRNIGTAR

`O=C(CS(=O)(=O)Cc1ccccc1)Nc1nc2ccccc2s1`: in test [1], the cell count turned out to be 425. The inhibition is -4% (inactive) in test [1], 13.1% (inactive) in test [3], 10.2% (inactive) in test [7] and 23.6% (inactive) in test [8]. Also, the inhibition of aggregation in test [2] is 8.1% (inactive). Besides, the nuclei count came out at 82.8% in test [2] and 97% in test [3]. Besides, the fluorescence slope is -0.487 (inactive) in test [4] and 0.00544 (inactive) in test [6]. Moreover, the NADPH fluorescence slope in test [5] is -3.1e-05 (inactive).

Turning to `O=C(OCC(=O)c1c[nH]c2ccccc12)C1=COCCO1`, in test [1], the cell count worked out at 579. Further, the inhibition in test [1] was -6.9% (inactive); in test [3], -1% (inactive); in test [7], -19.9% (inactive); in test [8], -100% (inactive). The inhibition of aggregation in test [2] is -9.2% (inactive). Further, the results for the nuclei count in test [2] and in test [3] were 100% and 69.3%, respectively. For the same compound, the fluorescence slope was -0.271 (inactive) in test [4] and 0.00653 (inactive) in test [6]. Further, in test [5], the NADPH fluorescence slope is -5.8e-05 (inactive).

Consider `COC(=O)c1ccc(CSc2nc3ccccc3c(=O)n2Cc2ccco2)o1`, for which the cell count in test [1] came to 414. The inhibition in test [1] is 2.6% (inactive); in test [3], 1.8% (inactive); in test [7] it was 6.37% (inactive); in test [8], -5.19% (inactive). In test [2], the inhibition of aggregation was -12.9% (inactive). Also, the nuclei count was 111% in test [2] and 114% in test [3]. In addition, the values for the fluorescence slope in test [4] and in test [6] were -0.563 (inactive) and 0.00748 (inactive), respectively. Also, the NADPH fluorescence slope in test [5] was -1.4e-05 (inactive).

On to `COC(=O)c1cc(Br)c(=O)n(CCC2=CCCCC2)c1`, for which the cell count in test [1] amounted to 559. For the same compound, the inhibition was 0% (inactive) in test [1], 6.3% (inactive) in test [3], -1.92% (inactive) in test [7] and 9.19% (inactive) in test [8]. The inhibition of aggregation in test [2] is -16.7% (inactive). In addition, the nuclei count stood at 110% in test [2] and 122% in test [3]. Moreover, the fluorescence slope in test [4] is -0.497 (inactive); in test [6], 0.00488 (inactive). Also, in test [5], the NADPH fluorescence slope was 9.3e-05 (inactive).

For `CCOc1cc(C2C(C(=O)c3ccccc3)=C(C(=O)OC)Nc3nnnn32)ccc1O` (stereo not given), the cell count in test [1] was determined as 351. In addition, the inhibition is -7.9% (inactive) in test [1], -69.2% (inactive) in test [3], 0.723% (inactive) in test [7] and 11.1% (inactive) in test [8]. Further, the inhibition of aggregation in test [2] is 0% (inactive). The nuclei count in test [2] was 110%; in test [3], 157%. Also, the fluorescence slope in test [4] was -0.52 (inactive); in test [6] it was 0.00584 (inactive). For the same compound, the NADPH fluorescence slope in test [5] is -3.5e-05 (inactive).

Turning to `Cc1cccn2c(=O)c3cc(C#N)c(=O)n(CCCN4CCOCC4)c3nc12`, in test [1], the cell count was determined as 519. Also, the inhibition in test [1] was 1% (inactive); in test [3], -24.9% (inactive); in test [7] it was 11.2% (inactive); in test [8], 40.1% (inactive). In addition, the inhibition of aggregation in test [2] is 15.5% (inactive). The nuclei count in test [2] was found to be 71.7%; in test [3] it was 173%. Moreover, the fluorescence slope in test [4] is -0.153 (inactive); in test [6], 0.00481 (inactive). Moreover, the NADPH fluorescence slope in test [5] is -1.6e-05 (inactive).

For `CCCCC(CC)C(=O)Nc1ccccc1C#N` (stereo not given), the cell count in test [1] was 452. Further, the inhibition in test [1] is 6% (inactive); in test [3], -63.4% (inactive); in test [7], 14.8% (inactive); in test [8], 22.1% (inactive). For the same compound, in test [2], the inhibition of aggregation was -12.4% (inactive). Also, the nuclei count is 106% in test [2] and 118% in test [3]. Besides, the fluorescence slope is -0.419 (inactive) in test [4] and 0.00611 (inactive) in test [6]. Besides, the NADPH fluorescence slope in test [5] was -2e-05 (inactive).

Consider `O=C(NCc1ccco1)C1Cc2ccccc2CN1S(=O)(=O)c1ccccc1F` (stereo not given), for which the cell count in test [1] came to 654. Further, the inhibition is 7.7% (inactive) in test [1], -30% (inactive) in test [3], 6.51% (inactive) in test [7] and -0.697% (inactive) in test [8]. The inhibition of aggregation in test [2] is 26.2% (inactive). Also, the nuclei count in test [2] was 95.5%; in test [3], 98.1%. Further, the fluorescence slope in test [4] is -0.591 (inactive); in test [6], 0.0061 (inactive). Further, in test [5], the NADPH fluorescence slope is -1.7e-05 (inactive).

Consider `COC(=O)c1ccc(CN(c2ccccc2OC)S(=O)(=O)c2cccs2)o1`, for which, in test [1], the cell count was found to be 666. Moreover, the inhibition in test [1] was 8.1% (inactive); in test [3], 44.1% (inactive); in test [7], 3.68% (inactive); in test [8], 7.96% (inactive). Further, the inhibition of aggregation in test [2] is -4.4% (inactive). The nuclei count came out at 113% in test [2] and 98.6% in test [3]. The fluorescence slope is -0.534 (inactive) in test [4] and 0.00695 (inactive) in test [6]. In addition, in test [5], the NADPH fluorescence slope is -5.7e-05 (inactive).

With `NC(=O)c1c(-c2ccccc2)oc2ccc(O)cc12`, in test [1], the cell count came to 380. The inhibition was -4.7% (inactive) in test [1], -104% (inactive) in test [3], -8.7% (inactive) in test [7] and -13.7% (inactive) in test [8]. For the same compound, the inhibition of aggregation in test [2] was 11.1% (inactive). Moreover, the nuclei count is 103% in test [2] and 92.8% in test [3]. The fluorescence slope in test [4] is -0.532 (inactive); in test [6] it was 0.00463 (inactive). Also, the NADPH fluorescence slope in test [5] is -1.2e-05 (inactive).
